This is an account of results in ChEMBL document CHEMBL3102781, “Synthesis and activity of substituted heteroaromatics as positive allosteric modulators for α4β2α5 nicotinic acetylcholine receptors” (Bioorg Med Chem Lett, 2014).

One may read the EC50 as the concentration needed to bring the measured effect to its halfway point.

Structures are written as SMILES. Calls of active or inactive are those of the source. No cut-off for these calls is given here.

Nicotinic acetylcholine receptor alpha4/beta2/alpha5, sequence (P17787 whole entry): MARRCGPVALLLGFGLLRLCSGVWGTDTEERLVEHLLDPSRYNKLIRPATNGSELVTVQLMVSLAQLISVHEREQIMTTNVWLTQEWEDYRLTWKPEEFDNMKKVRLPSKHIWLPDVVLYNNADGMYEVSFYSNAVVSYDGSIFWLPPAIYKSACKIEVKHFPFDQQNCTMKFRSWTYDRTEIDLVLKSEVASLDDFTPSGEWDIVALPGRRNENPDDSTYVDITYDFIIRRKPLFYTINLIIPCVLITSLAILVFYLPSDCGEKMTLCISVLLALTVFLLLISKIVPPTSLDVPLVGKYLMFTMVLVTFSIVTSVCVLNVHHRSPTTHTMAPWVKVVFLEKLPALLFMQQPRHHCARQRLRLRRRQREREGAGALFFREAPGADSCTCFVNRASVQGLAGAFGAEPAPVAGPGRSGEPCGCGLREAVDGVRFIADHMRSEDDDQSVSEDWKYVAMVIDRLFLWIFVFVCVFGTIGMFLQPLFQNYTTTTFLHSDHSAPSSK
Nicotinic acetylcholine receptor alpha4/beta2/alpha5, sequence (P43681 whole entry): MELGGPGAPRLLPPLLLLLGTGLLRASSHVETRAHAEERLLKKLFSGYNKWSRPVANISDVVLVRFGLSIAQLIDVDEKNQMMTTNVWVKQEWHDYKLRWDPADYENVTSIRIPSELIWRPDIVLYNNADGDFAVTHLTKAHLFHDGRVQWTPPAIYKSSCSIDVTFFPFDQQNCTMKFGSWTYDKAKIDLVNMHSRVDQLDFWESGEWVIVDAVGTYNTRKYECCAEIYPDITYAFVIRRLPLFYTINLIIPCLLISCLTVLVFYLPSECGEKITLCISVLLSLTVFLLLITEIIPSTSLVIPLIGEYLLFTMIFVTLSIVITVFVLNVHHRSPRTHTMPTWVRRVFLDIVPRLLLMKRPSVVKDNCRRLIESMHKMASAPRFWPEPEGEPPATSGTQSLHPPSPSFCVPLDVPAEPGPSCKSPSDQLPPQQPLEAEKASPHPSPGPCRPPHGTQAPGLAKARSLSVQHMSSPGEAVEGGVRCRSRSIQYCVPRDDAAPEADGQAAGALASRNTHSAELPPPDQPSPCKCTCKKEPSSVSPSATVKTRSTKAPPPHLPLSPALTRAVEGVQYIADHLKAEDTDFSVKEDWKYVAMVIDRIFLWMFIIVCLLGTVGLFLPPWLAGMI
Nicotinic acetylcholine receptor alpha4/beta2/alpha5, sequence (P30532 whole entry): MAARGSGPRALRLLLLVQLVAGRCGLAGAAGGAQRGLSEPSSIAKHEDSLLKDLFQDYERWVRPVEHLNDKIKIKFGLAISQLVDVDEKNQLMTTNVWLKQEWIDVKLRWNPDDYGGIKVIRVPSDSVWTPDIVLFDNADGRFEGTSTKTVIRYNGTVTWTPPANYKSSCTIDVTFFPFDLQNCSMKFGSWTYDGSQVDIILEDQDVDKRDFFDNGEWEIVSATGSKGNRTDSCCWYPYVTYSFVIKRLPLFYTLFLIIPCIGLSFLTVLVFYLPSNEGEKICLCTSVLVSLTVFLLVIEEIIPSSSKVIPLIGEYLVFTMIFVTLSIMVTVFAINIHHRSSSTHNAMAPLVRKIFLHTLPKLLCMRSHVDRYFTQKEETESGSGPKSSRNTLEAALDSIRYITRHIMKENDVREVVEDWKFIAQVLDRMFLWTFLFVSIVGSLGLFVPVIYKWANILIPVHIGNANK

In the first assay the target is T1, Nicotinic acetylcholine receptor alpha4/beta2/alpha5 (Homo sapiens) (UniProt P17787+P43681+P30532). Briefly: Agonist activity at human alpha4beta2alpha5 nACHR expressed in HEK-tsA201 cells by fluorometric analysis. It counts as cell-based.
Consider `N#Cc1cccc(-n2nnc(-c3ccccn3)n2)c1`, for which the outcome was inactive.

With `C[n+]1cccc(-c2noc(-c3cccc(C#N)c3)n2)c1`, the result was inactive.

For `C[n+]1cccc(-c2nnn(-c3cccc(C#N)c3)n2)c1`, the outcome was inactive.

For `Clc1ccc(-c2nc(-c3cccnc3)no2)cc1`, the outcome was inactive.

Turning to `Brc1cccc(-n2nnc(-c3cccnc3)n2)c1`, the outcome was inactive.

Regarding `N#Cc1cccc(-n2nnc(-c3cnccc3Cl)n2)c1`, the outcome was inactive.

Take `FC(F)(F)Oc1cccc(-c2nc(-c3cccnc3)no2)c1`: the result was inactive.

As for `N#Cc1cccc(-c2nc(-c3ccccc3)no2)c1`, the result was inactive.

Consider `O=[N+]([O-])c1ccccc1-c1nc(-c2cccnc2)no1`, for which the outcome was inactive.

`N#Cc1cccc(-n2nnc(-c3ccccc3)n2)c1`: the outcome was inactive.

Turning to `FC(F)(F)c1cccc(-c2nc(-c3cccnc3)no2)c1`, the result was inactive.

For `Fc1cccc(-c2nc(-c3cccnc3)no2)c1F`, the result was inactive.

Take `NC(=O)c1cccc(-n2nnc(-c3cccnc3)n2)c1`: the outcome was inactive.

`N#Cc1cccc(-c2cn(-c3cccnc3)nn2)c1`: the outcome was inactive.

As for `c1ccc(-c2nc(-c3cccnc3)no2)cc1`, the outcome was inactive.

As for `O=[N+]([O-])c1ccc(-c2nc(-c3cccnc3)no2)cc1`, the outcome was inactive.

Regarding `COc1cccc(-c2nc(-c3cccnc3)no2)c1`, the result was inactive.

As for `N#Cc1cccc(-n2nnc(-c3cccnc3Cl)n2)c1`, the outcome was inactive.

As to `Fc1ccc(-n2nnc(-c3cccnc3)n2)c(F)c1`, the outcome was inactive.

Turning to `N#Cc1cccc(-c2ncn(-c3cccnc3)n2)c1`, the outcome was inactive.

On to `N#Cc1cccc(-n2ccc(-c3cccnc3)n2)c1`, for which the result was inactive.

For the molecule `N#Cc1cccc(-c2nc(-c3ccncc3)no2)c1`, the outcome was inactive.

Regarding `N#Cc1cccc(-n2cnc(-c3cccnc3)c2)c1`, the outcome was inactive.

As for `N#Cc1cccc(-n2cnc(-c3cccnc3)n2)c1`, the outcome was inactive.

As for `c1cncc(-c2nnn(-c3cccnc3)n2)c1`, the result was inactive.

Consider `N#Cc1cccc(-c2cn(-c3cccnc3)cn2)c1`, for which the result was inactive.

As for `N#Cc1cccc(-c2nc(-c3ccccn3)no2)c1`, the result was inactive.

Regarding `N#Cc1cccc(-n2nnc(-c3ccncc3)n2)c1`, the result was inactive.

For the molecule `c1cncc(-c2noc(-c3cccnc3)n2)c1`, the outcome was inactive.

Regarding `COc1cc(OC)cc(-n2nnc(-c3cccnc3)n2)c1`, the outcome was inactive.

Consider `N#Cc1cccc(-n2cc(-c3cccnc3)nn2)c1`, for which the result was inactive.

As to `N#Cc1cccc(-c2nnc(-c3cccnc3)[nH]2)c1`, the outcome was inactive.

In the case of `Fc1ccc(-c2nc(-c3cccnc3)no2)cc1F`, the outcome was inactive.

With `Clc1ccccc1-c1nc(-c2cccnc2)no1`, the outcome was inactive.

For the molecule `N#Cc1cccc(-n2nnc(-c3cncc(Cl)c3)n2)c1`, the outcome was inactive.

For the molecule `N#Cc1cccc(-n2nnc(-c3ccc(Cl)nc3)n2)c1`, the outcome was inactive.

As to `Clc1ccccc1-n1nnc(-c2cccnc2)n1`, the result was inactive.

With `Fc1cccc(-c2nc(-c3cccnc3)no2)c1`, the result was inactive.

In the case of `Cc1ccc(-n2nnc(-c3cccnc3)n2)cc1C#N`, the result was inactive.

For `N#Cc1cccc(-c2ccn(-c3cccnc3)n2)c1`, the outcome was inactive.

`N#Cc1cccc(-n2cc(-c3cccnc3)cn2)c1`: the outcome was inactive.

In the case of `O=[N+]([O-])c1cccc(-c2nc(-c3cccnc3)no2)c1`, the outcome was inactive.

Consider `Clc1cc(Cl)cc(-n2nnc(-c3cccnc3)n2)c1`, for which the outcome was inactive.

On to `N#Cc1ccc(-n2nnc(-c3cccnc3)n2)cc1`, for which the result was inactive.

For `COc1ccc(OC)c(-n2nnc(-c3cccnc3)n2)c1`, the outcome was inactive.

For a further assay, the target named is Nicotinic acetylcholine receptor alpha4/beta2/alpha5 (Homo sapiens, UniProt P17787+P30532+P43681). The assay is described as follows: Positive allosteric modulation of human alpha4beta2alpha5 nACHR expressed in HEK-tsA201 cells assessed as potentiation of nicotine-induced current preincubated for 15 mins followed by nicotine-treatment by fluorometric analysis. The format is cell-based. In outline:
(§1)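 Human AChR subtypes were stably expressed in HEK tsA201 cells grown in DMEM with 10% FBS at 37 °C. Plating was 150,000/well for lines without α5 and 200,000/well for α5 lines, on poly-D-lysine plates. β2-containing lines were incubated 20 h at 29 °C before testing. Serial dilutions of compound were added 15 min before nicotine. Membrane-potential fluorescence was read on a FLEXstation, with 3–4 wells per point and a Hill equation fit.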
On to `O=[N+]([O-])c1ccc(-c2nc(-c3cccnc3)no2)cc1`, for which the EC50 was found to be 1700 nM.

`c1cncc(-c2nnn(-c3cccnc3)n2)c1`: the half-maximal effective concentration (EC50) came out at 700 nM.

Consider `c1cncc(-c2noc(-c3cccnc3)n2)c1`, for which the EC50 was determined as 1000 nM.

Take `Fc1ccc(-c2nc(-c3cccnc3)no2)cc1F`: the concentration for a half-maximal effect (EC50) stood at 1300 nM.

Consider `O=[N+]([O-])c1cccc(-c2nc(-c3cccnc3)no2)c1`, for which the EC50 came to 690 nM.

Consider `N#Cc1ccc(-n2nnc(-c3cccnc3)n2)cc1`, for which the EC50 amounted to 2200 nM.

In a further assay the target is T1, Nicotinic acetylcholine receptor alpha4/beta2/alpha5 (Homo sapiens). The assay is described as follows: Positive allosteric modulation of human alpha4beta2alpha5 nACHR expressed in HEK-tsA201 cells assessed as potentiation of nicotine-induced current at 1 uM preincubated for 15 mins followed by nicotine-treatment by fluorometric analysis. The format is cell-based. In outline:
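In human α4β2α5 AChR HEK tsA201 cells (200,000/well, 20 h at 29 °C before testing), compound was added 15 min before nicotine. Potentiation of the nicotine response was read by membrane-potential fluorescence on a FLEXstation, with 3–4 wells averaged per point.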
Turning to `N#Cc1cccc(-n2nnc(-c3ccccn3)n2)c1`, the outcome was inactive.

As to `C[n+]1cccc(-c2noc(-c3cccc(C#N)c3)n2)c1`, the outcome was inactive.

For the molecule `C[n+]1cccc(-c2nnn(-c3cccc(C#N)c3)n2)c1`, the outcome was inactive.

Take `Clc1ccc(-c2nc(-c3cccnc3)no2)cc1`: the outcome was inactive.

For `Brc1cccc(-n2nnc(-c3cccnc3)n2)c1`, the result was inactive.

With `N#Cc1cccc(-n2nnc(-c3cnccc3Cl)n2)c1`, the outcome was inactive.

Take `FC(F)(F)Oc1cccc(-c2nc(-c3cccnc3)no2)c1`: the result was inactive.

Consider `N#Cc1cccc(-c2nc(-c3ccccc3)no2)c1`, for which the outcome was inactive.

For `O=[N+]([O-])c1ccccc1-c1nc(-c2cccnc2)no1`, the outcome was inactive.

On to `N#Cc1cccc(-n2nnc(-c3ccccc3)n2)c1`, for which the outcome was inactive.

Turning to `FC(F)(F)c1cccc(-c2nc(-c3cccnc3)no2)c1`, the outcome was inactive.

For `Fc1cccc(-c2nc(-c3cccnc3)no2)c1F`, the result was inactive.

For the molecule `NC(=O)c1cccc(-n2nnc(-c3cccnc3)n2)c1`, the result was inactive.

With `N#Cc1cccc(-c2cn(-c3cccnc3)nn2)c1`, the result was inactive.

In the case of `c1ccc(-c2nc(-c3cccnc3)no2)cc1`, the result was inactive.

In the case of `O=[N+]([O-])c1ccc(-c2nc(-c3cccnc3)no2)cc1`, the Activity was greater than 50%.

Consider `COc1cccc(-c2nc(-c3cccnc3)no2)c1`, for which the outcome was inactive.

Take `N#Cc1cccc(-n2nnc(-c3cccnc3Cl)n2)c1`: the outcome was inactive.

Consider `Fc1ccc(-n2nnc(-c3cccnc3)n2)c(F)c1`, for which the result was inactive.

Turning to `N#Cc1cccc(-c2ncn(-c3cccnc3)n2)c1`, the outcome was inactive.

`N#Cc1cccc(-n2ccc(-c3cccnc3)n2)c1`: the outcome was inactive.

Turning to `N#Cc1cccc(-c2nc(-c3ccncc3)no2)c1`, the result was inactive.

Consider `N#Cc1cccc(-n2cnc(-c3cccnc3)c2)c1`, for which the outcome was inactive.

On to `N#Cc1cccc(-n2cnc(-c3cccnc3)n2)c1`, for which the result was inactive.

`c1cncc(-c2nnn(-c3cccnc3)n2)c1`: the Activity was greater than 50%.

For the molecule `N#Cc1cccc(-c2cn(-c3cccnc3)cn2)c1`, the outcome was inactive.

In the case of `N#Cc1cccc(-c2nc(-c3ccccn3)no2)c1`, the result was inactive.

On to `N#Cc1cccc(-n2nnc(-c3ccncc3)n2)c1`, for which the result was inactive.

Turning to `c1cncc(-c2noc(-c3cccnc3)n2)c1`, the Activity is greater than 50%.

Take `COc1cc(OC)cc(-n2nnc(-c3cccnc3)n2)c1`: the outcome was inactive.

For `N#Cc1cccc(-n2cc(-c3cccnc3)nn2)c1`, the outcome was inactive.

Consider `N#Cc1cccc(-c2nnc(-c3cccnc3)[nH]2)c1`, for which the result was inactive.

`Fc1ccc(-c2nc(-c3cccnc3)no2)cc1F`: the Activity was greater than 50%.

Turning to `Clc1ccccc1-c1nc(-c2cccnc2)no1`, the result was inactive.

Take `N#Cc1cccc(-n2nnc(-c3cncc(Cl)c3)n2)c1`: the outcome was inactive.

As to `N#Cc1cccc(-n2nnc(-c3ccc(Cl)nc3)n2)c1`, the result was inactive.

`Clc1ccccc1-n1nnc(-c2cccnc2)n1`: the result was inactive.

On to `Fc1cccc(-c2nc(-c3cccnc3)no2)c1`, for which the outcome was inactive.

Regarding `Cc1ccc(-n2nnc(-c3cccnc3)n2)cc1C#N`, the result was inactive.

Consider `N#Cc1cccc(-c2ccn(-c3cccnc3)n2)c1`, for which the outcome was inactive.

Take `N#Cc1cccc(-n2cc(-c3cccnc3)cn2)c1`: the result was inactive.

For the molecule `O=[N+]([O-])c1cccc(-c2nc(-c3cccnc3)no2)c1`, the Activity is greater than 50%.

On to `Clc1cc(Cl)cc(-n2nnc(-c3cccnc3)n2)c1`, for which the outcome was inactive.

As to `N#Cc1ccc(-n2nnc(-c3cccnc3)n2)cc1`, the Activity was greater than 50%.

Turning to `COc1ccc(OC)c(-n2nnc(-c3cccnc3)n2)c1`, the result was inactive.

The target is the same in the next assay. Briefly: Positive allosteric modulation of human alpha4beta2alpha5 nACHR expressed in HEK-tsA201 cells assessed as potentiation of nicotine-induced current preincubated for 15 mins followed by nicotine-treatment by fluorometric analysis relative to NS9283. The format is cell-based. In outline:
as §1
`O=[N+]([O-])c1ccc(-c2nc(-c3cccnc3)no2)cc1`: the Emax came to 0.81.

For `c1cncc(-c2nnn(-c3cccnc3)n2)c1`, the Emax was found to be 1.9.

On to `c1cncc(-c2noc(-c3cccnc3)n2)c1`, for which the Emax worked out at 0.98.

Regarding `Fc1ccc(-c2nc(-c3cccnc3)no2)cc1F`, the Emax is 1.2.

On to `O=[N+]([O-])c1cccc(-c2nc(-c3cccnc3)no2)c1`, for which the Emax was 1.2.

As for `N#Cc1ccc(-n2nnc(-c3cccnc3)n2)cc1`, the Emax came out at 0.96.
